Columns and labels:
Brain [1] = test: Drug uptake in rat brain at 64 uM in presence of 2-aminobicyclo(2,2,1)heptane-2-carboxylic acid by perfusion technique; format: ADME, tissue-based; details: in vivo
Summary of the method: (§1)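 Rat brain perfused in situ for 60 s at 37 °C with 64 µM prodrug, alone or with 2 mM BCH added to the medium. Vasculature washed 30 s with cold prodrug-free medium. Brain uptake in pmol/mg/min quantified by HPLC after extraction; n=3; two-tailed independent t test.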

[2] = Stability in rat liver assessed as half life of hydrolysis; format: ADME, tissue-based
Summary of the method: (§2)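 Enzymatic hydrolysis at 37 °C in rat serum diluted to 80%, brain homogenate diluted to 20%, or liver homogenate diluted to 50% (v/v) with 0.16 M phosphate buffer pH 7.4. Aliquots taken into acetonitrile to precipitate protein, then analysed by HPLC. Pseudo-first-order half-lives; n=3.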

[3] = Stability in aqueous buffer at pH 7.4; format: physicochemical
Summary of the method: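 Chemical hydrolysis in 0.16 M phosphate buffer pH 7.4 (ionic strength 0.5) at 37 °C in a thermostatted water bath. Disappearance followed by HPLC; pseudo-first-order half-life; n=2.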

[4] = Stability in rat brain assessed as half life of hydrolysis; format: ADME, tissue-based; summary of the method: as §2
Brain [5] = test: Drug uptake in rat brain at 64 uM by perfusion technique; format: ADME, tissue-based; details: in vivo; summary of the method: as §1
[6] = Stability in rat serum assessed as half life of hydrolysis; format: ADME, cell-free; summary of the method: as §2
[7] = biological target: Large neutral amino acids transporter small subunit 1 (Rattus norvegicus) (UniProt Q63016); test: Inhibition of [14C]L-leucine uptake at LAT1 in rat brain at 70 uM by perfusion technique; format: tissue-based
Chain of Large neutral amino acids transporter small subunit 1 (Rattus norvegicus) (Q63016 whole entry, looked up, the tested form may be a part): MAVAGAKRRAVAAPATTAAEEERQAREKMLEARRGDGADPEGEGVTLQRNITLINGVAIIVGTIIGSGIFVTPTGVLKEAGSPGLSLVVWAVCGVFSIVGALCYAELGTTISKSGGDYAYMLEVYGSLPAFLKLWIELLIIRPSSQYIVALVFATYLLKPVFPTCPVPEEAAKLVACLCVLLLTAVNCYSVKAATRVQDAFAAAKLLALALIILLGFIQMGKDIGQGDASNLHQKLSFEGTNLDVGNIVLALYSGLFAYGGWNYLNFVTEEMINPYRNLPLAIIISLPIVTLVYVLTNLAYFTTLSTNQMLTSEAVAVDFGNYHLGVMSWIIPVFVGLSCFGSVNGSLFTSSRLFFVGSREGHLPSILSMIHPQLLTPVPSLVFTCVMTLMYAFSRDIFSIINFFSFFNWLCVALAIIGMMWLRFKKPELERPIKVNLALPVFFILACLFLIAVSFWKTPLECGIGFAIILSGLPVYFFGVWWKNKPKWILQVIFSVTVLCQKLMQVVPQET
Summary of the method: (§3)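 In situ rat brain perfusion with pH 7.4 bicarbonate-buffered saline (37 °C, 95% O2/5% CO2). [14C]L-leucine 0.2 µCi/mL perfused 30 s alone (100% PA product) or co-perfused with 70 µM prodrug. PA product derived from brain radioactivity measured by liquid scintillation counting; [14C]sucrose (0.2 µCi/mL) used as vascular marker. Inhibition relative to control PA; n=3–5.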

Brain [8] = test: (§4) Drug uptake in rat brain after 60 secs perfusion; format: ADME, tissue-based; details: in vivo, 1 min
Summary of the method: (§5)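 In situ rat brain perfusion, 60 s at 37 °C, with seven prodrug concentrations from 0 to 138 µM in bicarbonate-buffered saline pH 7.4. Vasculature then washed 30 s with cold (5 °C) prodrug-free medium. Brain hemisphere homogenised, acidified, ethyl acetate-extracted and analysed by HPLC. Km and Vmax from nonlinear Michaelis–Menten fit; mean ± SD, n=3.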

[9] = as §4; format: ADME, tissue-based; details: brain, other: perfusion; summary of the method: as §5
[10] = biological target: Large neutral amino acids transporter small subunit 1 (Rattus norvegicus) (UniProt Q63016); test: Binding affinity at LAT1 in rat brain assessed Inhibition of [14C]L-leucine PA uptake at 70 uM; format: tissue-based; summary of the method: as §3

SMILES: CC(C(=O)Oc1ccc(C[C@H](N)C(=O)O)cc1)c1cccc(C(=O)c2ccccc2)c1.Cl (stereo partly drawn)
- Drug uptake (Brain [1]): 0.362 pmol/min/mg
- half-life [2]: 2.8 min
- half-life [3]: 1350 min
- half-life [4]: 4.4 min
- Drug uptake (Brain [5]): 0.846 pmol/min/mg
- half-life [6]: 10.2 min
- inhibition [7]: 98.5%
- Vmax (Brain [8]): 1.41 pmol/min/mg
- Km at 1 min [9]: 22.5 µM

SMILES: CC(C(=O)OCCOC(=O)[C@@H](N)Cc1ccccc1)c1cccc(C(=O)c2ccccc2)c1 (stereo partly drawn)
- Activity [10]: 0.0282 mL/s/g

SMILES: CC(C)CC(NC(=O)C(C)c1cccc(C(=O)c2ccccc2)c1)C(=O)O (stereo not drawn)
- Activity [10]: 0.0266 mL/s/g

SMILES: CC(C(=O)NC(Cc1ccccc1)C(=O)O)c1cccc(C(=O)c2ccccc2)c1 (stereo not drawn)
- Activity [10]: 0.0191 mL/s/g

SMILES: CC(C)C[C@H](N)C(=O)OCCOC(=O)C(C)c1cccc(C(=O)c2ccccc2)c1 (stereo partly drawn)
- Activity [10]: 0.0212 mL/s/g
